Results from ChEMBL document CHEMBL1130029 (J Med Chem, 1997).
Where “and” joins values, the source holds several entries; their conditions need not be identical. Identical values can stand only once.

Key:
[1] = tested on: Rhesus monkey; assay: In vivo plasma levels in Rhesus monkey was determined at a dose of 8 mg/kg administered orally; none detected; type: functional, organism-based; set-up: dose 8 mg/kg; details: Cercopithecidae
[2] = tested on: rhinovirus B14; assay: % survivors was determined against mutants of human rhinovirus 14 by extended cycle replication assay in 1 ug/mL enviroxime by different amino acid substitution by different amino acid substitution; type: functional
In short: (§1)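 Values are expressed relative to a no-drug control. Mutants of rhinovirus 14 were isolated, sequenced and assayed for resistance by earlier-reported procedures.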

[3] = tested on: rhinovirus B14; assay: % survivors was determined against mutants of human rhinovirus 14 by extended cycle replication assay in 1 ug/mL enviroxime; type: functional; in short: as §1
[4] = tested on: Human rhinovirus sp.; assay: (§2) % survivors was determined against mutants of human rhinovirus 14 by extended cycle replication assay in 1 ug/mL enviroxime by different amino acid substitution; type: functional; in short: as §1
[5] = tested on: rhinovirus B14; assay: as §2; type: functional; in short: as §1
[6] = tested on: Human rhinovirus sp.; assay: Compound was tested for resistance (survivors(%)) by extended cycle replication assay conducted in 1 ug/mL Enviroxime.(3A amino acid substitution Asp 28 to Tyr).; type: functional; in short: as §1
[7] = tested on: Human rhinovirus sp.; assay: Compound was tested for resistance (survivors(%)) by extended cycle replication assay conducted in 1 ug/mL Enviroxime.(3A amino acid substitution Glu 34 to Val).; type: functional; in short: as §1
[8] = tested on: Human rhinovirus sp.; assay: Compound was tested for resistance (survivors(%)) by extended cycle replication assay conducted in 1 ug/mL Enviroxime.(3A amino acid substitution Glu 51 to Val); type: functional; in short: as §1
[9] = tested on: Human rhinovirus sp.; assay: Compound was tested for resistance (survivors(%)) by extended cycle replication assay conducted in 1 ug/mL Enviroxime.(3A amino acid substitution Gly 72 to Ser); type: functional; in short: as §1
[10] = tested on: Human rhinovirus sp.; assay: Compound was tested for resistance (survivors(%)) by extended cycle replication assay conducted in 1 ug/mL Enviroxime.(3A amino acid substitution Ile 32 to Val); type: functional; in short: as §1
[11] = tested on: Human rhinovirus sp.; assay: Compound was tested for resistance (survivors(%)) by extended cycle replication assay conducted in 1 ug/mL Enviroxime.(3A amino acid substitution Ile 42 to Val); type: functional; in short: as §1
[12] = tested on: Human rhinovirus sp.; assay: Compound was tested for resistance (survivors(%)) by extended cycle replication assay conducted in 1 ug/mL Enviroxime.(3A amino acid substitution Ile 77 to Val).; type: functional; in short: as §1
[13] = tested on: Human rhinovirus sp.; assay: Compound was tested for resistance (survivors(%)) by extended cycle replication assay conducted in 1 ug/mL Enviroxime.(3A amino acid substitution Met 54 to Ile); type: functional; in short: as §1
[14] = tested on: Human rhinovirus sp.; assay: Compound was tested for resistance (survivors(%)) by extended cycle replication assay conducted in 1 ug/mL Enviroxime. wild type; type: functional; in short: as §1
[15] = organism: Homo sapiens; assay: In vitro hepatic microsomal metabolism in human; type: functional; details: Liver
In short: (§3)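 Microsomes from F344 rat, beagle dog, cynomolgus monkey or pooled human were incubated at 37 °C in a shaking bath. The oxidative arm used pH 7.4 Tris with NADPH and was run 3 h. The glucuronidation arm used pH 7.4 Tris-Brij with MgCl2 and UDPGA and was run 1 h. Compound was added from an acetone stock. Reactions were stopped with chilled acetonitrile, and unincubated controls were compared. Remaining parent was measured by HPLC.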

[16] = tested on: Monkey; assay: In vitro hepatic microsomal metabolism in monkey; type: functional; details: Cercopithecidae, Liver; in short: as §3
[17] = organism: Mus musculus; assay: In vitro hepatic microsomal metabolism in mouse; type: functional; details: Liver
[18] = organism: Rattus norvegicus; assay: In vitro hepatic microsomal metabolism in rat; type: functional; details: Liver; in short: as §3
[19] = organism: Canis familiaris; assay: In vitro hepatic microsomal metabolism in dog; type: functional; details: Canis lupus familiaris, Liver; in short: as §3
[20] = Oral bioavailability in Rhesus monkey (dose 16 mg/kg); type: ADME, organism-based, Macaca mulatta; details: in vivo
In short: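 Two female and two male rhesus monkeys were dosed orally (16 mg/kg) and then iv (1 mg/kg) after a 2-week washout. Plasma was sampled from 1 min to 8 h, extracted liquid-liquid into benzene or cyclohexane, and quantified by reverse-phase HPLC (detection limit 10 ng/mL). AUC was calculated by the trapezoidal rule, and bioavailability = (AUCpo/dose)/(AUCiv/dose) × 100.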

[21] = organism: Rattus norvegicus; assay: In vitro hepatic microsomal metabolism in rat.; type: functional; details: Liver; in short: as §3
[22] = tested on: Rhesus monkey; assay: In vivo plasma levels in Rhesus monkey was determined at a dose of 8 mg/kg administered orally; type: functional, organism-based; set-up: dose 8 mg/kg; details: Cercopithecidae
[23] = organism: Mus musculus; assay: In vitro Hepatic microsomal metabolism in mouse; type: functional; details: Liver

C=C/C=C(\c1ccccc1)c1ccc2nc(N)n(S(=O)(=O)C(C)C)c2c1
Plasma concentration [1]: none detected

CC(C)S(=O)(=O)n1c(N)nc2ccc(/C(=N/O)c3ccccc3)cc21 [ENVIROXIME]
Survivors [2]: 1.5%
Survivors [3]: 0.6% and 2.1%
Survivors [4]: 1.1% and 0.03%
Survivors [5]: 5.5%
Survivors [6]: 2%
Survivors [7]: 1.5%
Survivors [8]: 1.3%
Survivors [9]: 4.9%
Survivors [10]: 0.7%
Survivors [11]: 1.7%
Survivors [12]: 0.7%
Survivors [13]: 1.9%
Survivors [14]: 0.07%
Metabolism [15]: 98%
Metabolism [16]: 80%
Metabolism [17]: 24%
Metabolism [18]: 39%
Metabolism [19]: 37%

C#C/C=C(\c1ccc(F)cc1)c1ccc2nc(N)n(S(=O)(=O)C(C)C)c2c1
bioavailability [20]: 23%
Metabolism [15]: 12%
Metabolism [16]: 37%
Metabolism [17]: 13%
Metabolism [18]: 29%
Metabolism [19]: 31%

C/C=C(\c1ccccc1)c1ccc2nc(N)n(S(=O)(=O)C(C)C)c2c1 [ENVIRADENE]
Metabolism [15]: 73%
Metabolism [16]: 88%
Metabolism [21]: 27%
Plasma concentration [22]: 14 ng/mL
Plasma concentration ([22]; tested as the 2H-labelled form): 10 ng/mL
Metabolism [23]: 36%
Metabolism [19]: 40%

C#C/C=C(\c1ccc(OCC)cc1)c1ccc2nc(N)n(S(=O)(=O)C(C)C)c2c1
bioavailability [20]: 4%

C#C/C=C(\c1ccc([S+](C)[O-])cc1)c1ccc2nc(N)n(S(=O)(=O)C(C)C)c2c1 (configuration not stated)
bioavailability [20]: 3%

C#C/C=C(\c1ccccc1)c1ccc2nc(N)n(S(=O)(=O)C(C)C)c2c1
bioavailability [20]: 9%
Plasma concentration [22]: 70 ng/mL

C#C/C=C(\c1ccc(SC)cc1)c1ccc2nc(N)n(S(=O)(=O)C(C)C)c2c1
bioavailability [20]: 5%

C#C/C=C(\c1ccc(OC)cc1)c1ccc2nc(N)n(S(=O)(=O)C(C)C)c2c1
bioavailability [20]: 5%
Survivors [6]: 4.7%
Survivors [7]: 5%
Survivors [8]: 3.8%
Survivors [9]: 6.8%
Survivors [10]: 2.3%
Survivors [11]: 5.6%
Survivors [12]: 2.2%
Survivors [13]: 3.5%
Survivors [14]: 0.05%
